Drawing on ChEMBL document CHEMBL1140224, “Dihydrofuro[3,4-c]pyridinones as inhibitors of the cytolytic effects of the pore-forming glycoprotein perforin” (J Med Chem, 2008), this text covers Activity, inhibition and viability for nine compounds.

The source made the active and inactive calls. No cut-off for these calls is given here.

Data set [1] has as its system Salmonella typhimurium. Description: Mutagenic activity in Salmonella Typhimurium TA100 by Ames assay. It is filed as toxicity, organism-based. Conditions: salmonella enterica subsp. enterica serovar typhimurium.
Data set [2] addresses T1, Perforin-1 (Homo sapiens) (UniProt P14222).
T1 sequence (whole entry): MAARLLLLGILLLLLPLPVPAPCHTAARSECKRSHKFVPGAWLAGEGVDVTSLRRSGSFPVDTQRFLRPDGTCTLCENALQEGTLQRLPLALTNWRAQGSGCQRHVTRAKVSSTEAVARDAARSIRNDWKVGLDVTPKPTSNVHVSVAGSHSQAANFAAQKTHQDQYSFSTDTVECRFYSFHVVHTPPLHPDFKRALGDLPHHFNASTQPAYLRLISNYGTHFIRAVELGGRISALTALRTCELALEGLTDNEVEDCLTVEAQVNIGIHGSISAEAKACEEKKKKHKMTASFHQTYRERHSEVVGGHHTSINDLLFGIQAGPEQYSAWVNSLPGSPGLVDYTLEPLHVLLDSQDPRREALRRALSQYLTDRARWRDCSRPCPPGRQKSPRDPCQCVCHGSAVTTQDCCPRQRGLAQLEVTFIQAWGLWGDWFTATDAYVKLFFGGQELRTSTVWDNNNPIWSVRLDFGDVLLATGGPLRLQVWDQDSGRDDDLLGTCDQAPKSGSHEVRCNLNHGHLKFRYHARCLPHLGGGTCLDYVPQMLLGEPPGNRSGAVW
Description: Inhibition of human KHYG-1 NK cells delivered perforin-mediated death of human K562 cells upto 20 uM preincubated for 20 mins with KHYG-1 cells measured after 30 mins by 51Cr release assay. It is filed as cell-based. Conditions: in the assay text read “measured after 4 hrs” for “measured after 30 mins”. Summed up:
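KHYG-1 NK cells (4 × 10^5/ml, RPMI + 0.1% BSA) given inhibitor up to 20 µM, 20 min at RT. K562 targets labeled with 75 µCi 51Cr for 90 min at 37 °C, added at effector:target 2:1, 4 h at 37 °C. % specific lysis from experimental, spontaneous and maximum release. Mean of triplicates ± SEM; inhibition relative to untreated control, DMSO vehicle control.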

Data set [3] is described as follows: Cytotoxicity against human KHYG-1 cells assessed as cell viability upto 20 uM after 24 hrs by trypan blue exclusion assay. It is filed as cell-based. Conditions: read-out: Activity. An outline of the steps:
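KHYG-1 cells at 4 × 10^5 cells/ml in RPMI + 0.1% BSA, compound up to 20 µM added for 20 min at RT. RPMI 0.1% BSA added in place of targets, 4 h at 37 °C, then washed ×3 and held 18 to 24 h at 37 °C in complete medium. Trypan blue read: clear cells as percent of total. DMSO vehicle control.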

For data set [4], the target named is Tumor necrosis factor ligand superfamily member 10 (Homo sapiens) (UniProt P50591). In words: Inhibition of recombinant TRAIL-mediated death of human Jurkat T cells upto 20 uM after 30 mins by 51Cr release assay. It is filed as cell-based. An outline of the steps:
(§1)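 Fifty thousand 51Cr-labeled Jurkat cells preincubated with 20 µM final inhibitor for 30 min at 37 °C. Anti-Fas agonistic mAb CH11 or recombinant TRAIL, each at 250 ng/mL final, in RPMI with 1% BSA for 2 h. Controls were DMSO diluent and a non-inhibitor at the same concentration; SDS gave maximum release. Supernatant 51Cr γ-counted, triplicates, mean ± SEM.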

Data set [5] deals with Pneumolysin (Streptococcus pneumoniae serotype 4 (strain ATCC BAA-334 / TIGR4)) (UniProt P0C2J9). In words: Inhibition of Streptococcus pneumoniae pneumolysin-mediated lysis of sheep red blood cells. An outline of the steps: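 Single-point test at 20 µM compound, using the perforin/SRBC turbidity format with pneumolysin in place of perforin. Compound in DMSO is preincubated with the lytic protein for at least 30 min. Sheep red blood cells in RBC buffer are then added, and absorbance at 650 nm is read at 0 min and after 15 min at 37 °C. Matching DMSO serves as negative control.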

Data set [6] deals with T2, Tumor necrosis factor ligand superfamily member 6 (Homo sapiens) (UniProt P48023).
T2 sequence (whole entry): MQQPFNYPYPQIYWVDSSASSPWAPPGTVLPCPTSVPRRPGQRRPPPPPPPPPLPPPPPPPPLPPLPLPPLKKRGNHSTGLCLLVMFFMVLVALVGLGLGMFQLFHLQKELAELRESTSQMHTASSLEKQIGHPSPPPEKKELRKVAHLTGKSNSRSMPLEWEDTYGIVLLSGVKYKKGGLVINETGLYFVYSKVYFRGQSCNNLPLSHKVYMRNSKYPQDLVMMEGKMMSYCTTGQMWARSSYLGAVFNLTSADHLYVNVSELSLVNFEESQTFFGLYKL
In words: Inhibition of Fas ligand-mediated death of human Jurkat T cells upto 20 uM after 30 mins by 51Cr release assay. It is filed as cell-based. Summed up: as §1

In data set [7] the target is T1, Perforin-1 (Homo sapiens). In words: Inhibition of human CD3-CD56+ NK cell delivered perforin-mediated death of human K562 cells upto 20 uM preincubated for 30 mins with human CD3-CD56+ NK cell measured after 4 hrs by 51Cr release assay. It is filed as cell-based. An outline of the steps: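 Human CD3-CD56+ NK cells taken from donor buffy coats by Ficoll then negative MACS selection. Used same day or after up to 3 days in 100 U/mL IL-2. Up to 2 × 10^5 NK cells with inhibitor, DMSO or medium in RPMI 0.1% BSA, 30 min at RT. 1 × 10^4 51Cr-labeled K562 added, 4 h at 37 °C, % specific lysis, triplicates.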

Sequence of Tumor necrosis factor ligand superfamily member 10 (Homo sapiens) (P50591 whole entry): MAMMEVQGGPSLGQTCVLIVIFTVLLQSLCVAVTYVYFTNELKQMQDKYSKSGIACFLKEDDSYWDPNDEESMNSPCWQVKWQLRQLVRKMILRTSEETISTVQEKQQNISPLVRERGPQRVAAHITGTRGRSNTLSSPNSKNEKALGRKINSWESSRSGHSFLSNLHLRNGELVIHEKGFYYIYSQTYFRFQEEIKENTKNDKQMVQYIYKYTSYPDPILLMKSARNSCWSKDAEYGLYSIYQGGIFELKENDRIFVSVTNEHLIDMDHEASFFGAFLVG
Sequence of Pneumolysin (Streptococcus pneumoniae serotype 4 (strain ATCC BAA-334 / TIGR4)) (P0C2J9 whole entry): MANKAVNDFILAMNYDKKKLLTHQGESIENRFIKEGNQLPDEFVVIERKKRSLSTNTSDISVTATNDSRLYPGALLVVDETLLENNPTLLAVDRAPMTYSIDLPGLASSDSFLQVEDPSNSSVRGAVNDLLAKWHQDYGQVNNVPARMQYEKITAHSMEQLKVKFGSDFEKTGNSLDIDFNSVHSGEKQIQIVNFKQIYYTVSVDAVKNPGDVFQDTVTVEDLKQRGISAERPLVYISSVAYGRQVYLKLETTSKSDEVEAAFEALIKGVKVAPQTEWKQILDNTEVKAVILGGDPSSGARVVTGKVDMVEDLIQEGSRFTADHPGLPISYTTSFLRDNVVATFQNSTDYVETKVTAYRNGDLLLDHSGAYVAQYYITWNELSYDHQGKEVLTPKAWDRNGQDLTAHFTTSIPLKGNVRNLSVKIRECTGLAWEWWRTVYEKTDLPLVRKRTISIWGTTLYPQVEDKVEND

In the case of `Cc1cc2c(c(=S)[nH]1)C(=O)O/C2=C\c1cccs1`, the Activity result in data set [1] is on record as “Not Active”.
`Cc1cc2c(c(=S)[nH]1)C(=O)O/C2=C\c1ccc(-c2ccccc2)s1`: the inhibition in data set [2] is 100%. In data set [3], the viability at 24 h worked out at 0%.
Turning to `COc1ccc2oc(/C=C3\OC(=O)c4c3cc(C)[nH]c4=S)cc2c1`, the inhibition in data set [2] was 100%. The viability at 24 h in data set [3] came out at 0%.
Regarding `Cc1cc2c(c(=S)[nH]1)C(=O)O/C2=C\c1ccco1`, the outcome in data set [1] was Active.
Take `Cc1cc2c(c(=S)[nH]1)C(=O)O/C2=C\c1csc2ccccc12`: the Activity entry in data set [1] is “Not Active”. Moreover, in data set [2], the inhibition was 63%. The viability at 24 h in data set [3] is 88%.
`Cc1cc2c(c(=O)[nH]1)C(=O)O/C2=C\c1cc2ccccc2s1` returned an inhibition in data set [2] of 65%. Besides, the viability at 24 h in data set [3] came out at 100%.
On to `Cc1cc2c(c(=S)[nH]1)C(=O)O/C2=C\c1ccc(C)o1`, for which the result in data set [1] was Active. The result in data set [4], in data set [5] and in data set [6] was inactive. The inhibition in data set [2] is 50%; in data set [7] it was more than 70%. In data set [3], the viability at 24 h is 72%.
For the compound `Cc1cc2c(c(=S)[nH]1)C(=O)O/C2=C\c1cc2ccccc2[nH]1`, the inhibition in data set [2] turned out to be 95%. Also, the viability at 24 h in data set [3] was determined as 0%.
As for `Cc1cc2c(c(=S)[nH]1)C(=O)O/C2=C\c1ccc[nH]1`, in data set [1], the Activity entry is on record as “Not Active”.
